Test results as given in ChEMBL document CHEMBL3286338, “SAR studies on hydropentalene derivatives--Important core units of biologically active tetramic acid macrolactams and ptychanolides” (Bioorg Med Chem, 2014).
The source made the active and inactive calls. No cut-off for these calls is given here.

Legend:
PtK2 [1] = test: Effect on chromosme distribution in Potorous tridactylus PtK2 cells at 4 ug/ml for overnight incubation by DAPI staining analysis; type: functional, cell-based
Outline: (§1)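 PtK2 cells on glass coverslips incubated overnight with compound or with methanol only. For alpha-tubulin staining, fixed in cold (-20 °C) MeOH/acetone (1:1) for 10 min, then probed with primary antibody. DNA counterstained. Microtubular network, mitotic spindles and chromosome distribution assessed by fluorescence microscopy.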

PtK2 [2] = test: Effect on F-actin cytoskeleton in Potorous tridactylus PtK2 cells at 2 ug/ml for overnight incubation by DAPI staining analysis; type: cell-based
Outline: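 PtK2 cells grown on glass coverslips and exposed to compound overnight, with methanol-only controls. Fixed in 3.7% formalin for 10 min, permeabilized with 0.1% Triton X-100 for 5 min, then stained with Alexa Fluor 488 phalloidin (1:100) for 1 h. F-actin (green) and DNA (blue) examined by fluorescence microscopy.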

Homo sapiens = species on record: Homo sapiens; test: Induction of actin polymerization (unknown origin) at 28 ug/ml after 20 mins by fluorescence analysis
Outline: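 Pyrene-labelled muscle actin used, with pyrene fluorescence reporting polymerization state. Baseline read 3 min, then compound or methanol added and read a further 20 min. Polymerization then started with 10X actin polymerization buffer and read for 1 h.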

[3] = Cytotoxicity against Potorous tridactylus PtK2 cells by MTT assay; type: functional, cell-based
Outline: (§2)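 Cells kept in supplier-recommended media at 37 °C, 10% CO2. Serial dilutions added to a cell suspension (50,000 per mL) and incubated 5 d alongside blank and solvent controls. MTT then added to 0.5 mg mL^-1 final for 2 h, and formazan precipitate collected by centrifugation. Run as two parallel experiments; activity taken as mean relative to controls set at 100%.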

L929 [4] = test: Effect on microtubule polymerization in mouse L929 cells at 0.6 ug/ml by impedance profiling; type: cell-based
Outline: (§3)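 L-929 cell cultures incubated with compound while impedance was recorded over time. The time-dependent impedance curves served as a mode-of-action fingerprint and were compared statistically, by cluster analysis, against curves from a set of reference compounds. Controls received methanol.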

PtK2 [5] = test: Effect on mitotic spindle in Potorous tridactylus PtK2 cells at 4 ug/ml for overnight incubation by DAPI staining analysis; type: functional, cell-based; outline: as §1
L929 [6] = test: Effect on spindle formation in mouse L929 cells at 0.6 ug/ml by impedance profiling; type: cell-based; outline: as §3
PtK2 [7] = test: Effect on microtubular network in Potorous tridactylus PtK2 cells at 4 ug/ml for overnight incubation by DAPI staining analysis; type: functional, cell-based; outline: as §1
Tubulin (Sus scrofa) = Tubulin (Sus scrofa) (UniProt P02554+P02550); test: Inhibition of porcine tubulin polymerization at 500 ug/ml by fluorescence analysis; type: protein assay
Outline: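 Porcine tubulin (kit master mix with buffer, glycerol and GTP) mixed with compound at a 5:50 volume ratio. Placed at once in a fluorimeter at 37 °C. Polymerization followed by incorporation of a fluorescent reporter, read at 460 nm (excitation 340 nm) for about 1 h. Methanol and nocodazole served as controls.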

[8] = Antiproliferative activity against human KB-3-1 cells by MTT assay; type: functional, cell-based; outline: as §2
L929 [9] = test: Antiproliferative activity against mouse L929 cells by MTT assay; type: functional, cell-based; outline: as §2

Tubulin (Sus scrofa), sequence (P02550 whole entry, looked up): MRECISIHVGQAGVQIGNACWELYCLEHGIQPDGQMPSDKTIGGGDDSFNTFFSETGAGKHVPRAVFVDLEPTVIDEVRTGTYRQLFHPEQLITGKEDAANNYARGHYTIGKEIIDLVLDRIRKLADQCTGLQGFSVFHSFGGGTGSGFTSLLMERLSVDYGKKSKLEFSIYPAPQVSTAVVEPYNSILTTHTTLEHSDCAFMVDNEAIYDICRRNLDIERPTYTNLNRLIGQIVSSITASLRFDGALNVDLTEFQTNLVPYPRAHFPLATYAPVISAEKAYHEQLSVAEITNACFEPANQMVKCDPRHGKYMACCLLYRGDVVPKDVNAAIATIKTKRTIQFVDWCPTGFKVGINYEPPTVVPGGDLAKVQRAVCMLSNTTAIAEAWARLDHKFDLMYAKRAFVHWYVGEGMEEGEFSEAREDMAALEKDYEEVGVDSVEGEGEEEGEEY
Tubulin (Sus scrofa), sequence (P02554 whole entry, looked up): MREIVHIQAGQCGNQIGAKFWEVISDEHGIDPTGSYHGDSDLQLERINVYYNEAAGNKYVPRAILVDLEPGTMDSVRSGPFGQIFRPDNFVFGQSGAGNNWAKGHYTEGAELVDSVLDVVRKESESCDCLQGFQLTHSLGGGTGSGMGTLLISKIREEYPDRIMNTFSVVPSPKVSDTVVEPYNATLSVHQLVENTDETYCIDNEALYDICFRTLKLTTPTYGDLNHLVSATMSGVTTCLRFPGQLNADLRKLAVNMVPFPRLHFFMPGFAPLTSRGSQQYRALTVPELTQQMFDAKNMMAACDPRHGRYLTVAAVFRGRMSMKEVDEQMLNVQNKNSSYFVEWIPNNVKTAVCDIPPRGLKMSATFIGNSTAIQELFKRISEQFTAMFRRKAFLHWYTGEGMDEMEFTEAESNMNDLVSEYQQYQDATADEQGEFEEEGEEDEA

SMILES: C#CC(=O)O[C@H]1C[C@@H]2CC3(C[C@@H]2C1)OCC(C)(C)CO3
- Activity (PtK2 [1]): Active
- Activity (PtK2 [2]): Active
- Activity (Homo sapiens): Active
- IC50 [3]: 3000 nM
- Activity (L929 [4]): Active
- Activity (PtK2 [5]): Active
- Activity (L929 [6]): Active
- Activity (PtK2 [7]): Active
- inhibition (Tubulin (Sus scrofa)): Active
- IC50 [8]: 21600 nM
- IC50 (L929 [9]): 2200 nM
